# Test results from publication PMC3297693 (Journal of Medicinal Chemistry, 2012).
# “Also recorded” adds a separate entry of the source. Counter-ions that a name gives are not always drawn.
# Legend:
# [1] = system: NSCLC; experiment: NCI 60 five-concentration screen, NSCLC subpanel; assay type: cell-based; conditions: Homo sapiens, 48 h, read-out: TGI NSCLC
# [2] = system: Breast; experiment: NCI 60 five-concentration screen, breast subpanel; assay type: cell-based; conditions: Homo sapiens, 48 h, read-out: TGI Breast
# [3] = system: Colon; experiment: NCI 60 five-concentration screen, colon subpanel; assay type: cell-based; conditions: Homo sapiens, 48 h, read-out: GI50 Colon
# [4] = system: Ovarian; experiment: NCI 60 five-concentration screen, ovarian subpanel; assay type: cell-based; conditions: Homo sapiens, 48 h, read-out: TGI Ovarian
# [5] = system: Renal; experiment: NCI 60 five-concentration screen, renal subpanel; assay type: cell-based; conditions: Homo sapiens, 48 h, read-out: TGI Renal
# [6] = system: CNS; experiment: cells; assay type: cell-based; conditions: Homo sapiens, 48 h, read-out: TGI CNS
# [7] = system: Prostate; experiment: cells; assay type: cell-based; conditions: Homo sapiens, 48 h, read-out: TGI Prostate
# [8] = system: Melanoma; experiment: NCI 60 five-concentration screen, melanoma subpanel; assay type: cell-based; conditions: Homo sapiens, 48 h, read-out: TGI Melanoma
# [9] = system: Leukemia; experiment: cells; assay type: cell-based; conditions: Homo sapiens, 48 h, read-out: TGI Leukemia
# [10] = system: full NCI 60 cell panel; experiment: NCI 60 five-concentration screen, mean graph midpoint of all cell lines; assay type: cell-based; conditions: Homo sapiens, 48 h; for GI50: read-out: GI50 MG-MID (mean GI50); for IC (TGI): read-out: TGI MG-MID
# [11] = system: HT-29 colon cancer cells; experiment: Cell viability by trypan blue exclusion; assay type: cell-based, Human; conditions: HT-29 cells, 24 h, 100 or 500 nM tested
# Summary of the method: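 HT-29 cells in RPMI 1640/10% FBS/2 mM L-glutamine were plated at 2×10^4 cells/cm2. They were treated in triplicate for 24 h with 100 or 500 nM test compound (0.01% DMSO final; DMSO-only controls). Viable cells were counted by trypan blue exclusion. Values are means ± s.e.m. of three determinations.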
# [12] = system: Akt(Ser473); experiment: Kinase phosphorylation by Western blotting: Akt; assay type: cell-based, Human; conditions: HeLa cells, 1 μM, 3 h
# Summary of the method: (§1)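 HeLa cells in RPMI 1640/10% FBS/2 mM L-glutamine were exposed to 1 μM test compound for 3 h (0.01% DMSO). Lysates were cleared at 15,000 × g for 15 min and boiled 4 min, and 80 μg protein was run on SDS-PAGE. Proteins were blotted to nitrocellulose and probed with antibodies to total and phosphorylated kinase, then a peroxidase anti-rabbit IgG (1 h). Bands were detected by ECL chemiluminescence.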
# [13] = system: ERK1/2(Thr202/Tyr204); experiment: Kinase phosphorylation by Western blotting: ERK1/2; assay type: cell-based, Human; conditions: HeLa cells, 1 μM, 3 h
# Summary of the method: as §1
# [14] = system: caspase proteases (DEVDase activity); experiment: DEVDase; assay type: cell-based, Human; conditions: HT-29 cells, 500 nM, 48 h
# Summary of the method: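 HT-29 cells in RPMI 1640/10% FBS were exposed to 500 nM test compound for 48 h, with 0.01% DMSO and DMSO-only controls. DEVD-hydrolysing caspase (DEVDase) activity was measured fluorometrically in cell extracts. Values are means ± s.e.m. of four determinations.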
# [15] = system: p38MAPK(Thr180/Tyr182); experiment: Kinase phosphorylation by Western blotting: p38MAPK; assay type: cell-based, Human; conditions: HeLa cells, 1 μM, 3 h
# Summary of the method: as §1
# [16] = system: JNK(Thr183/Tyr185); experiment: Kinase phosphorylation by Western blotting: JNK; assay type: cell-based, Human; conditions: HeLa cells, 1 μM, 3 h
# Summary of the method: as §1
# [17] = system: HT-29 colon cancer cells; experiment: Cell cycle distribution by flow cytometry; assay type: cell-based, Human; conditions: HT-29 cells, 24 h
# Summary of the method: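 HT-29 cells grown in RPMI 1640 with 10% FBS and 2 mM L-glutamine (37 °C, 5% CO2). Test compound was added from a 10 mmol/L DMSO stock (0.01% DMSO final; DMSO-only controls) for 24 h. Cells were fixed in 70% ethanol at −20 °C for ≥12 h, treated with RNase A (10 μg/mL, 37 °C, 30 min) and stained with PI (50 μg/mL). DNA content was read by flow cytometry; one experiment representative of three.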
# [18] = system: AMPK(Thr172); experiment: Kinase phosphorylation by Western blotting: AMPK; assay type: cell-based, Human; conditions: HeLa cells, 1 μM, 3 h
# Summary of the method: as §1
# [19] = system: mTOR(Ser2448); experiment: Kinase phosphorylation by Western blotting: mTOR; assay type: cell-based, Human; conditions: HeLa cells, 1 μM, 3 h
# Summary of the method: as §1
# [20] = molecular target: tubulin (Bos taurus, UniProt Q6B856); experiment: Tubulin assembly assay; assay type: biochemical, Bovine; conditions: 10 μM tubulin, 20 min incubation at 30 °C
# Chain of tubulin (Q6B856 whole entry): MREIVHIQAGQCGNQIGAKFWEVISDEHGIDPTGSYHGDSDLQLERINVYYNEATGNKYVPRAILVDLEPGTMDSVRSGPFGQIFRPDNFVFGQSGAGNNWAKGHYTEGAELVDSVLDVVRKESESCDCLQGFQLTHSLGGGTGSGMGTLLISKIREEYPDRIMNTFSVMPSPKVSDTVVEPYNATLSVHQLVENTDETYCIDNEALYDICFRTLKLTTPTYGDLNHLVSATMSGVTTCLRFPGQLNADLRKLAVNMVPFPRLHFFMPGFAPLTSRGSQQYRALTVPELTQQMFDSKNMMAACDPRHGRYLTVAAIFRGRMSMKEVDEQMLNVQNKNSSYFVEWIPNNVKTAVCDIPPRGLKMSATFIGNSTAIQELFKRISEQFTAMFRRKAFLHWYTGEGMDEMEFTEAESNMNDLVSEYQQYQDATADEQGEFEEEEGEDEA
# Chain of tubulin (P81947 whole entry partner): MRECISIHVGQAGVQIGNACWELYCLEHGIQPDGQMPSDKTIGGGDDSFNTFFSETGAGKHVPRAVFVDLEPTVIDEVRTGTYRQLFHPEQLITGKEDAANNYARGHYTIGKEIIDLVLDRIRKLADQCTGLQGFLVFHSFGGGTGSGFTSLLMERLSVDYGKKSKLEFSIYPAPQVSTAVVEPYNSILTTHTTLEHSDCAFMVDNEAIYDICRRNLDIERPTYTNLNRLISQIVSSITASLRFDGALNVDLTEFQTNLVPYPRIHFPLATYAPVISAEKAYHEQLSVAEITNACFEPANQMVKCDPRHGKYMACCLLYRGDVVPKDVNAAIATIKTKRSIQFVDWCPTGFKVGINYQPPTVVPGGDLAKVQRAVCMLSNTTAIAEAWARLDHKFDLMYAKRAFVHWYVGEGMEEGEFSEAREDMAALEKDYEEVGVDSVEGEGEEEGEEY
# [21] = system: Bax; experiment: Bax expression and translocation by confocal microscopy; assay type: cell-based, Human; conditions: HT-29 cells, 500 nM, 24 h
# [22] = system: HT-29 colon cancer cells; experiment: Mitochondrial membrane potential with DiOC6; assay type: cell-based, Human; conditions: HT-29 cells, 500 nM, 24 h
# Summary of the method: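 After 24 h in 500 nM test compound (0.01% DMSO; DMSO controls), HT-29 cells at 1×10^6 cells/mL were stained with 4 nM DiOC6 for 40 min at 37 °C in the dark. Cells were counterstained with PI at 5 μg/mL to exclude dead cells. Green fluorescence was read by flow cytometry with logarithmic amplification; one experiment representative of three to five.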
# [23] = system: HT-29 colon cancer cells; experiment: Intracellular ROS content with DHE; assay type: cell-based, Human; conditions: HT-29 cells, 500 nM, 24 h
# Summary of the method: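 HT-29 cells were treated with 500 nM test compound for 24 h (0.01% DMSO; DMSO controls). They were then loaded with 5 μM dihydroethidium (from 10 mM DMSO stock) for 30 min at 37 °C to detect superoxide. Red fluorescence was read by flow cytometry with logarithmic amplification; one experiment representative of three to five.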
smiles,measurement,setting,value
"CC[C@]1(O)C[C@H]2CN(CCc3c([nH]c4ccccc34)[C@@](C(=O)OC)(c3cc4c(cc3OC)N(C=O)[C@H]3[C@@](O)(C(=O)OC)[C@H](OC(C)=O)[C@]5(CC)C=CCN6CC[C@]43[C@@H]65)C2)C1 [Vincristine sulfate, reference compound]",IC (TGI),[1],15.8 µM
same,IC (TGI),[2],7.94 µM
same,GI50,[3],0.1 µM
same,IC (TGI),[4],19.9 µM
same,IC (TGI),[5],19.9 µM
same,IC (TGI),[6],6.31 µM
same,IC (TGI),[7],6.31 µM
same,IC (TGI),[8],7.94 µM
same,IC (TGI),[9],15.8 µM
same,GI50,[10],0.2 µM
same,IC (TGI),[10],10 µM
COc1nc2sccn2c1/C=C1/C(=O)Nc2cccc(Cl)c21 [Compound 34],IC (TGI),[10],57.5 µM
O=C1Nc2cc(Cl)ccc2C1=Cc1c(-c2ccccn2)nc2sccn12 [Compound 30],GI50,[10],0.18 µM
same,IC (TGI),[10],14.1 µM
COc1nc2sccn2c1/C=C1/C(=O)Nc2cc(Cl)ccc21 [Compound 36],GI50,[10],0.44 µM
same,IC (TGI),[10],31.6 µM
COc1ccc2c(c1)/C(=C\c1c(-c3ccccn3)nc3sccn13)C(=O)N2 [Compound 31],concentration that triggered cell death (reduction in cell viability),[11],100 nM
same,Akt(Ser473) phosphorylation,[12],strongly reduced; also recorded: selectively and strongly inhibited
same,ERK1/2(Thr202/Tyr204) phosphorylation/activation,[13],slightly decreased
same,activity of effector caspases (DEVDase activity),[14],significantly increased
same,p38MAPK(Thr180/Tyr182) phosphorylation/activation,[15],slightly decreased
same,JNK(Thr183/Tyr185) phosphorylation/activation,[16],slightly decreased
same,concentration that induced accumulation of cells in the G2/M phase,[17],100 nM
same,IC (TGI),[9],0.58 µM
same,AMPK(Thr172) phosphorylation,[18],only slightly inhibited
same,mTOR(Ser2448) phosphorylation,[19],no significant effect
same,IC (TGI),[10],3.39 µM
O=C1Nc2ccc(Cl)cc2C1=Cc1c(-c2ccccn2)nc2sccn12 [Compound 29],Inhibition of tubulin assembly IC50 (μM) ± SD,[20],an IC50 could not be obtained
same,GI50,[10],0.83 µM
Cc1nn2c(/C=C3/C(=O)Nc4ccc(F)cc43)c(C)nc2s1 [Compound 7],IC (TGI),[5],91.2 µM
same,GI50,[10],15.1 µM
same,IC (TGI),[10],91.2 µM
O=C1Nc2ccccc2/C1=C\c1c(-c2ccccn2)nc2sccn12 [Compound 28],GI50,[10],1.15 µM
same,IC (TGI),[10],50.1 µM
COc1ccc2c(c1)C(=Cc1c(OC)nc3sccn13)C(=O)N2 [Compound 38],concentration that triggered cell death (reduction in cell viability),[11],100 nM
same,Akt(Ser473) phosphorylation,[12],strongly reduced; also recorded: selectively and strongly inhibited
same,ERK1/2(Thr202/Tyr204) phosphorylation/activation,[13],slightly decreased
same,activity of effector caspases (DEVDase activity),[14],significantly increased
same,p38MAPK(Thr180/Tyr182) phosphorylation/activation,[15],slightly decreased
same,JNK(Thr183/Tyr185) phosphorylation/activation,[16],slightly decreased
same,concentration that induced accumulation of cells in the G2/M phase,[17],100 nM
same,AMPK(Thr172) phosphorylation,[18],only slightly inhibited
same,mTOR(Ser2448) phosphorylation,[19],no significant effect
same,GI50,[10],0.07 µM
same,IC (TGI),[10],19.1 µM
Cc1cn2c(/C=C3/C(=O)Nc4c3ccc3ccccc43)c(C)nc2s1 [Compound 5],cellular content of Bax,[21],significant increase in the cellular content of Bax
same,concentration that triggered cell death (reduction in cell viability),[11],500 nM
same,Akt(Ser473) phosphorylation,[12],did not significantly influence
same,ERK1/2(Thr202/Tyr204) phosphorylation/activation,[13],did not significantly influence
same,activity of effector caspases (DEVDase activity),[14],significantly increased
same,p38MAPK(Thr180/Tyr182) phosphorylation/activation,[15],did not significantly influence
same,JNK(Thr183/Tyr185) phosphorylation/activation,[16],did not significantly influence
same,mitochondrial membrane potential (ΔΨm),[22],marked disruption of ΔΨm
same,concentration that induced accumulation of cells in the G2/M phase,[17],500 nM
same,superoxide formation (intracellular ROS content),[23],marked increase in superoxide formation
same,AMPK(Thr172) phosphorylation,[18],did not significantly influence
same,mTOR(Ser2448) phosphorylation,[19],did not significantly influence
same,IC (TGI),[10],19.9 µM
Cc1ccc(-c2nc3sc(C)cn3c2/C=C2/C(=O)Nc3cc(C)c(O)cc32)cc1 [Compound 11],IC (TGI),[9],83.2 µM
same,GI50,[10],22.9 µM
same,IC (TGI),[10],83.2 µM
COc1ccc2c(c1)/C(=C\c1c(-c3ccc(Cl)cc3)nc3sc(C)nn13)C(=O)N2 [Compound 16],GI50,[10],93.3 µM
Cc1ccc(-c2nc3sc(C)cn3c2/C=C2/C(=O)N(C)c3ccccc32)cc1 [Compound 12],GI50,[10],16.6 µM
same,IC (TGI),[10],83.2 µM
COc1nc2sccn2c1/C=C1/C(=O)Nc2ccc(Cl)cc21 [Compound 35],GI50,[10],2.82 µM
same,IC (TGI),[10],55 µM
COc1nc2sccn2c1/C=C1/C(=O)N(C)c2ccccc21 [Compound 40],IC (TGI),[4],72.4 µM
same,GI50,[10],6.31 µM
same,IC (TGI),[10],72.4 µM
COc1nc2sccn2c1/C=C1/C(=O)Nc2ccccc21 [Compound 33],GI50,[10],0.39 µM
same,IC (TGI),[10],22.9 µM
Cc1nn2c(/C=C3/C(=O)Nc4ccc(F)cc43)c(-c3ccc(Cl)cc3)nc2s1 [Compound 17],GI50,[10],37.1 µM
same,IC (TGI),[10],93.3 µM
COc1ccc2c(c1)/C(=C\c1c(-c3ccc(C)cc3)nc3sc(C)cn13)C(=O)N2C [Compound 13],GI50,[10],13.8 µM
Cc1nn2c(/C=C3/C(=O)Nc4c3ccc3ccccc43)c(C)nc2s1 [Compound 9],IC (TGI),[6],4.9 µM
same,GI50,[10],0.5 µM
same,IC (TGI),[10],8.51 µM
Cc1cn2c(/C=C3/C(=O)Nc4cc(Cl)ccc43)c(C)nc2s1 [Compound 4],GI50,[10],2 µM
same,IC (TGI),[10],51.3 µM
COc1cc(-c2nc3sc(C)cn3c2/C=C2/C(=O)Nc3ccccc32)c(Br)c(OC)c1OC [Compound 24],GI50,[10],28.8 µM
same,IC (TGI),[10],77.6 µM
COc1nc2sccn2c1C=C1C(=O)Nc2ccc(F)cc21 [Compound 37],IC (TGI),[9],52.5 µM
same,GI50,[10],5.01 µM
same,IC (TGI),[10],52.5 µM
COc1ccc2c(c1)C(=Cc1c(OC)nc3sccn13)C(=O)N2C [Compound 39],IC (TGI),[9],4.9 µM
same,GI50,[10],0.54 µM
same,IC (TGI),[10],34.7 µM
